{"source": "ChEMBL document CHEMBL5661979", "about": "“Pharmacological inhibition of BMK1 suppresses tumor growth through promyelocytic leukemia protein” (Cancer Cell, 2010)", "format_in_all_cases": "subcellular", "key": {"[1]": {"target": "T1, Dual specificity mitogen-activated protein kinase kinase 4 (Homo sapiens) (UniProt P45985)", "T1 sequence (whole entry)": "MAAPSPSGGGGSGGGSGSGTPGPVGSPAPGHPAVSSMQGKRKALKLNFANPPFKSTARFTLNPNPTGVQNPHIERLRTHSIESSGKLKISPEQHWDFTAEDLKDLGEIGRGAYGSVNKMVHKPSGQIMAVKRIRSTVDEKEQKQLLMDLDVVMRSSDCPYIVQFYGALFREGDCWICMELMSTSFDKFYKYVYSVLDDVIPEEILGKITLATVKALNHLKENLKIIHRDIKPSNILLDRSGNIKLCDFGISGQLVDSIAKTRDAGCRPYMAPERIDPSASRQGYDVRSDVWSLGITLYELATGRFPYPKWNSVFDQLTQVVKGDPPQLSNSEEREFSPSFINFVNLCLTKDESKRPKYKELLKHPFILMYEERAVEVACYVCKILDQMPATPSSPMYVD", "test": "Inhibition of MAP2K4 in human HeLa cells lysate at 2 uM pre incubated for 15 mins followed by ATP acyl phosphate probe addition and measured after 10 mins by LC-MS/MS analysis relative to control", "details": "time 25.0 min"}, "[2]": {"target": "T2, Serine/threonine-protein kinase 38-like (Homo sapiens, UniProt Q9Y2H1)", "T2 sequence (Q9Y2H1 2-464 limits assumed)": "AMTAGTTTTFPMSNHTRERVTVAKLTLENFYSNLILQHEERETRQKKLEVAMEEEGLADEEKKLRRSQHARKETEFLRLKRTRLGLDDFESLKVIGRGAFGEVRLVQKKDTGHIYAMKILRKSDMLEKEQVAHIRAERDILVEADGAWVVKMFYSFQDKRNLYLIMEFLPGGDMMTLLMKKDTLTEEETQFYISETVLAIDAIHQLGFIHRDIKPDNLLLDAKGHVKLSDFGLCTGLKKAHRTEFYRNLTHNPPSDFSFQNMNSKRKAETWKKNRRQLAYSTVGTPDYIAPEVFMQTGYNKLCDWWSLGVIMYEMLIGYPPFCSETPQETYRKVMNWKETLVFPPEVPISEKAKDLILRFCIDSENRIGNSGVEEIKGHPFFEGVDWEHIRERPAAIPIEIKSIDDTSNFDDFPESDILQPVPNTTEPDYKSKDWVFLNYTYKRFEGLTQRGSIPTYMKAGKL", "test": "Inhibition of NDR2 in human HeLa cells lysate at 50 uM pre incubated for 15 mins followed by ADP acyl phosphate probe addition and measured after 10 mins by LC-MS/MS analysis relative to control", "details": "time 25.0 min"}, "[3]": {"target": "Cyclin-dependent kinase 11B (Homo sapiens, UniProt P21127)", "test": "Inhibition of PITSLRE in human HeLa cells lysate at 50 uM pre incubated for 15 mins followed by ATP acyl phosphate probe addition and measured after 10 mins by LC-MS/MS analysis relative to control", "details": "time 25.0 min"}, "[4]": {"target": "Glycogen synthase kinase-3 alpha (Homo sapiens, UniProt P49840)", "sequence (P49840 2-483 limits assumed)": "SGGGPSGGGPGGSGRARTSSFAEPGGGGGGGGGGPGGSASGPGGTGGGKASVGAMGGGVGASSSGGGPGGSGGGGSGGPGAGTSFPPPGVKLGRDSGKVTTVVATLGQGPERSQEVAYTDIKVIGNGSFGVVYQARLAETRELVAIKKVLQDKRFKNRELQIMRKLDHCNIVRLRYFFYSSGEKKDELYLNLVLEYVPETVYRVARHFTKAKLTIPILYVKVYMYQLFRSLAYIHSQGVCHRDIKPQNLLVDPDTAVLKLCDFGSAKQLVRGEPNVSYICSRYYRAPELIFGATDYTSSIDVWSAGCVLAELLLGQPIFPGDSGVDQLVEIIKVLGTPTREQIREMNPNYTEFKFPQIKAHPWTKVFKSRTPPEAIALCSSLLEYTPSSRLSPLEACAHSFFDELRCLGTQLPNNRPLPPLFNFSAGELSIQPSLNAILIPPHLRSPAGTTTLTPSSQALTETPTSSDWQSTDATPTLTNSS", "test": "Inhibition of GSK3A in human HeLa cells lysate at 2 uM pre incubated for 15 mins followed by ATP acyl phosphate probe addition and measured after 10 mins by LC-MS/MS analysis relative to control", "details": "time 25.0 min"}, "[5]": {"target": "Interleukin-1 receptor-associated kinase 1 (Homo sapiens, UniProt P51617)", "sequence (P51617 whole entry, looked up)": "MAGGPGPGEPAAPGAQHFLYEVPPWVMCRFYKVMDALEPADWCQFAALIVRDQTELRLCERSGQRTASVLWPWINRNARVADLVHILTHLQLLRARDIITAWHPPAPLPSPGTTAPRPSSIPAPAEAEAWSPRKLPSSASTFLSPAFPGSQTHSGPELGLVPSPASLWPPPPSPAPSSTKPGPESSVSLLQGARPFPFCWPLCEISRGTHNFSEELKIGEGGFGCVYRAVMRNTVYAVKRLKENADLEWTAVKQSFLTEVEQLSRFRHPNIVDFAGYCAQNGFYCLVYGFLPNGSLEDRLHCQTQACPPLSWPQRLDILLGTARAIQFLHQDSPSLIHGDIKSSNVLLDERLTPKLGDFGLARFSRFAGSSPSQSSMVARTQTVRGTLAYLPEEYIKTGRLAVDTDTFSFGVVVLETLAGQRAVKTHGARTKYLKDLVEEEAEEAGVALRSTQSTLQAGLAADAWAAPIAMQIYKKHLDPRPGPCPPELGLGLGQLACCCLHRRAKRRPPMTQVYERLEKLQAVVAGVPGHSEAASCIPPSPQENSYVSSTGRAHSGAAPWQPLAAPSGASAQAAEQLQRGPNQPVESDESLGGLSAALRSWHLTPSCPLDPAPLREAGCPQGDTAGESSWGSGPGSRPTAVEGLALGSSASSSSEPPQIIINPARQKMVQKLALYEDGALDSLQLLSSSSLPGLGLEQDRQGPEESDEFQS", "test": "Inhibition of IRAK1 in human HeLa cells lysate at 50 uM pre incubated for 15 mins followed by ATP acyl phosphate probe addition and measured after 10 mins by LC-MS/MS analysis relative to control", "details": "time 25.0 min"}, "[6]": {"target": "Protein kinase C zeta type (Homo sapiens, UniProt Q05513)", "sequence (Q05513 whole entry)": "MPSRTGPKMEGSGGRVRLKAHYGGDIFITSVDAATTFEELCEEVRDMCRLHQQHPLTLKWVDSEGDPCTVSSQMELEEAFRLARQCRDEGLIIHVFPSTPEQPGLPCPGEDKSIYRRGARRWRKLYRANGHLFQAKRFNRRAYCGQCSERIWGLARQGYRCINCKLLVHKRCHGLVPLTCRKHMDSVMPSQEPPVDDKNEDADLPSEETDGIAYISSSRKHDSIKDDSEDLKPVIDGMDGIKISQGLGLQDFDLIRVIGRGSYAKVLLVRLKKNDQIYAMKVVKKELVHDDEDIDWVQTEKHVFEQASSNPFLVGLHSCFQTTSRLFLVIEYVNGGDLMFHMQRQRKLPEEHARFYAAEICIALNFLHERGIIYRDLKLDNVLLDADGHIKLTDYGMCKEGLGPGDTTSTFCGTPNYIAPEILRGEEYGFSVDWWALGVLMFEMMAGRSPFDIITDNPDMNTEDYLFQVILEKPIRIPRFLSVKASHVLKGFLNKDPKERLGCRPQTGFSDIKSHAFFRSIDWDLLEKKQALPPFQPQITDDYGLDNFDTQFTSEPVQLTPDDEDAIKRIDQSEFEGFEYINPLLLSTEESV", "test": "Inhibition of PKCzeta in human HeLa cells lysate pre incubated for 15 mins followed by ADP acyl phosphate probe addition and measured after 10 mins by LC-MS/MS analysis"}, "[7]": {"target": "T3, Serine/threonine-protein kinase Chk1 (Homo sapiens) (UniProt O14757)", "T3 sequence (whole entry)": "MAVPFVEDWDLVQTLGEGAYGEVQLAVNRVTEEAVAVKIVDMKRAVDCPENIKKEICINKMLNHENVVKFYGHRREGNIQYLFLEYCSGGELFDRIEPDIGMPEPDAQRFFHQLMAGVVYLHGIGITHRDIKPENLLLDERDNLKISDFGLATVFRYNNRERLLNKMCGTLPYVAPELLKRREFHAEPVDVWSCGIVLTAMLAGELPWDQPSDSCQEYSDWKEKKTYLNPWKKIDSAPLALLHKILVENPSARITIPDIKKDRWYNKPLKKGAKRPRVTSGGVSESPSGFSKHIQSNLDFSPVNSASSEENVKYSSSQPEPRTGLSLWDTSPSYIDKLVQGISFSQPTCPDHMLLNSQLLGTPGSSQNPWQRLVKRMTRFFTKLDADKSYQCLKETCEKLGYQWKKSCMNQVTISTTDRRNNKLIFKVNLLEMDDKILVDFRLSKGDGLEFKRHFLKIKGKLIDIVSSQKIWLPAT", "test": "Inhibition of CHK1 in human HeLa cells lysate at 50 uM pre incubated for 15 mins followed by ATP acyl phosphate probe addition and measured after 10 mins by LC-MS/MS analysis relative to control", "details": "time 25.0 min"}, "[8]": {"target": "T4, Serine/threonine-protein kinase Sgk3 (Homo sapiens) (UniProt Q96BR1)", "T4 sequence (whole entry)": "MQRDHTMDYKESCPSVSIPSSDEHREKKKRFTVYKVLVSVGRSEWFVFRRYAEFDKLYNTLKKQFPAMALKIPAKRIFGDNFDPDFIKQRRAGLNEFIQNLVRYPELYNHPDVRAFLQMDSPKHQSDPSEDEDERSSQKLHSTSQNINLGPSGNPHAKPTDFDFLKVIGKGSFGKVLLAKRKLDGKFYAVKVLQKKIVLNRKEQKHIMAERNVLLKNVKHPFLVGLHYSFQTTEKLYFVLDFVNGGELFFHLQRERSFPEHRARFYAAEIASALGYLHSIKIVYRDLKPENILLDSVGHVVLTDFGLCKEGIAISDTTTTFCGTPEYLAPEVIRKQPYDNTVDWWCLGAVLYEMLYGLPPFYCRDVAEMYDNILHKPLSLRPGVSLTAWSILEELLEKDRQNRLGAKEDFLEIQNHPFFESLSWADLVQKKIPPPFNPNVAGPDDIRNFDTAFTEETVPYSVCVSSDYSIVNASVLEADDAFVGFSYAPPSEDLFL", "test": "Inhibition of SGK3 in human HeLa cells lysate at 10 uM pre incubated for 15 mins followed by ADP acyl phosphate probe addition and measured after 10 mins by LC-MS/MS analysis relative to control", "details": "time 25.0 min"}, "[9]": {"target": "DNA-dependent protein kinase catalytic subunit (Homo sapiens, UniProt P78527)", "test": "Inhibition of PRKDC in human HeLa cells lysate pre incubated for 15 mins followed by ATP acyl phosphate probe addition and measured after 10 mins by LC-MS/MS analysis"}, "[10]": {"target": "Phosphatidylinositol 4-kinase alpha (Homo sapiens, UniProt P42356)", "sequence (P42356 whole entry, looked up)": "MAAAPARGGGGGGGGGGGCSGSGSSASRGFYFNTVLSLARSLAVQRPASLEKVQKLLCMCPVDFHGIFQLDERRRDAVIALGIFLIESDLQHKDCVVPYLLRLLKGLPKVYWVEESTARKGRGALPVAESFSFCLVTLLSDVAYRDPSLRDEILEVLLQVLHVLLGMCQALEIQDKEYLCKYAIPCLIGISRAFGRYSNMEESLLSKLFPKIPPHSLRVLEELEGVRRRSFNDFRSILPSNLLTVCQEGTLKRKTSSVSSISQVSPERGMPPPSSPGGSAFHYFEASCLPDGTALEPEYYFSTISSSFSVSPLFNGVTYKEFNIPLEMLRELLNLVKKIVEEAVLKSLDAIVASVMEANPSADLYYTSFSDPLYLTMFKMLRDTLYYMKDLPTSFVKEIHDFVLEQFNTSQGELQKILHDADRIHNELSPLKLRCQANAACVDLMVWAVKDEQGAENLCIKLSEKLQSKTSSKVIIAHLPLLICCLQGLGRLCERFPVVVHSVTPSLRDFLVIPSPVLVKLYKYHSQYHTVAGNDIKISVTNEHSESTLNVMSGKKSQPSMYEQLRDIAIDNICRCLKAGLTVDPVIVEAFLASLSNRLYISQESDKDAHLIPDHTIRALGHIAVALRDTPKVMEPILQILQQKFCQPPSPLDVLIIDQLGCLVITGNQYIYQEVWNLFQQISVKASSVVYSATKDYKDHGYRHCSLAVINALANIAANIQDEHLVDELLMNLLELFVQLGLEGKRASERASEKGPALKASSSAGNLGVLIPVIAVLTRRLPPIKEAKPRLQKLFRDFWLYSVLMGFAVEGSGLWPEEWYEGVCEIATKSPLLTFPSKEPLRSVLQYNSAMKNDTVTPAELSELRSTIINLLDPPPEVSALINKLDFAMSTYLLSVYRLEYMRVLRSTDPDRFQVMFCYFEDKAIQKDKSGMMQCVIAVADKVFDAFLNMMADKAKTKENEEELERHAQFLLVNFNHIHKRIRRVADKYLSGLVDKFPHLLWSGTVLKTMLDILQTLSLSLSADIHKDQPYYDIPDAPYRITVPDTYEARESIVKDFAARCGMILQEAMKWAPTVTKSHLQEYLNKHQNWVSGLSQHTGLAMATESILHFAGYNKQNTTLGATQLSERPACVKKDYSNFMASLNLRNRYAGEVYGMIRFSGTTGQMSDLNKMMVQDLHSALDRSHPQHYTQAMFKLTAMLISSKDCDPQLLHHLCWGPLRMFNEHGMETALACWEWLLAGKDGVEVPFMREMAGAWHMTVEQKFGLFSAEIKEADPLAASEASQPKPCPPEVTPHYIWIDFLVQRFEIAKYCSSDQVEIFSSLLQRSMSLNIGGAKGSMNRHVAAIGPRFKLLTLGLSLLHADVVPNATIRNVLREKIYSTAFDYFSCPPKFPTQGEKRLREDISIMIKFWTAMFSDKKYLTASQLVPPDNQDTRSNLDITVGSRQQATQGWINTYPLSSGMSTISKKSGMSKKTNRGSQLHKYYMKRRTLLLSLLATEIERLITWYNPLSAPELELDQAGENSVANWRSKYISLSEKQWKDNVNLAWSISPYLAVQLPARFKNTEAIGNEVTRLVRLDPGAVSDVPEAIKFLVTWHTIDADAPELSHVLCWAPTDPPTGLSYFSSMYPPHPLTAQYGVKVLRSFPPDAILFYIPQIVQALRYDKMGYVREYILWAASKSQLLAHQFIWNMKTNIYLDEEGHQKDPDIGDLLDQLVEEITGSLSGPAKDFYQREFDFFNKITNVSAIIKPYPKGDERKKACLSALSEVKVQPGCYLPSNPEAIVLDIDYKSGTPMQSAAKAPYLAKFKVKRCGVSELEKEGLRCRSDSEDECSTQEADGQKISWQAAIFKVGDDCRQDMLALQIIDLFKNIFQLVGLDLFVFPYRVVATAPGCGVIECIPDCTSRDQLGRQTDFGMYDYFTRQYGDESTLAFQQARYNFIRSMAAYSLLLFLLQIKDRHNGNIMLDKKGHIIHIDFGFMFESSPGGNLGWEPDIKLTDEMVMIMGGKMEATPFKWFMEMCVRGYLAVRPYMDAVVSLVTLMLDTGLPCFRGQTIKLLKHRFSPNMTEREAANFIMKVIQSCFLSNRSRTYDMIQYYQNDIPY", "test": "Inhibition of PIK4CA in human HeLa cells lysate at 50 uM pre incubated for 15 mins followed by ATP acyl phosphate probe addition and measured after 10 mins by LC-MS/MS analysis relative to control", "details": "time 25.0 min"}, "[11]": {"target": "T2, Serine/threonine-protein kinase 38-like", "test": "Inhibition of NDR2 in human HeLa cells lysate at 2 uM pre incubated for 15 mins followed by ADP acyl phosphate probe addition and measured after 10 mins by LC-MS/MS analysis relative to control", "details": "time 25.0 min"}, "[12]": {"target": "Phosphatidylinositol 4-phosphate 3-kinase C2 domain-containing subunit beta (Homo sapiens, UniProt O00750)", "test": "Inhibition of PIK3C2B in human HeLa cells lysate at 10 uM pre incubated for 15 mins followed by ATP acyl phosphate probe addition and measured after 10 mins by LC-MS/MS analysis relative to control", "details": "time 25.0 min"}, "[13]": {"target": "Cyclin-dependent kinase 7 (Homo sapiens, UniProt P50613)", "sequence (P50613 whole entry)": "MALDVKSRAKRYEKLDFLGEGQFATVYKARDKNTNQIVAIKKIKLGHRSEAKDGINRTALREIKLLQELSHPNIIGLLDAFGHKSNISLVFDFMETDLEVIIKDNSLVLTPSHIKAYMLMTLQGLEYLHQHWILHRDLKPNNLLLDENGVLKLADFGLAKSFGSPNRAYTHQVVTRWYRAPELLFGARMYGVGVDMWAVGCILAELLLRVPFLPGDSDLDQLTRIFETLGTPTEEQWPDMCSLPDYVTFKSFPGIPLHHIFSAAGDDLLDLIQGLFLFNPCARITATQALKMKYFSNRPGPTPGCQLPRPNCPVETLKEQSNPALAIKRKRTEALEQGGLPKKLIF", "test": "Inhibition of CDK7 in human HeLa cells lysate at 2 uM pre incubated for 15 mins followed by ATP acyl phosphate probe addition and measured after 10 mins by LC-MS/MS analysis relative to control", "details": "time 25.0 min", "summary_of_the_method": "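KiNativ profiling in HeLa lysate (5 mg/mL total protein). Lysate incubated 15 min with inhibitor at 50, 10, 2, 0.8 or 0 μM. ATP or ADP acylphosphate probe then added (5 μM final) and reacted 10 min. Reaction stopped with urea and analysed by targeted MS, using up to four fragment ions per kinase peptide-probe conjugate. % inhibition taken against untreated lysate. Run in duplicate.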"}}}
{"compound": "CCOc1cc(N2CCC(O)CC2)ccc1Nc1ncc2c(n1)N(C)c1ccccc1C(=O)N2C", "values": [{"measurement": "inhibition", "setting": "[1]", "value": 4.8, "unit": "%"}, {"measurement": "inhibition", "setting": "[2]", "value": 6.8, "unit": "%"}, {"measurement": "inhibition", "setting": "[3]", "value": -8.6, "unit": "%"}, {"measurement": "inhibition", "setting": "[4]", "value": -5.5, "unit": "%"}, {"measurement": "inhibition", "setting": "[5]", "value": -8.3, "unit": "%"}, {"measurement": "IC50", "setting": "[6]", "value": "> 50", "unit": "µM"}, {"measurement": "inhibition", "setting": "[7]", "value": -0.4, "unit": "%"}, {"measurement": "inhibition", "setting": "[8]", "value": -0.3, "unit": "%"}, {"measurement": "IC50", "setting": "[9]", "value": "> 50", "unit": "µM"}, {"measurement": "inhibition", "setting": "[10]", "value": 58, "unit": "%"}, {"measurement": "inhibition", "setting": "[11]", "value": 11.7, "unit": "%"}, {"measurement": "inhibition", "setting": "[12]", "value": 6.5, "unit": "%"}, {"measurement": "inhibition", "setting": "[13]", "value": -7.9, "unit": "%"}]}
